Key:
BHK-21 cells [1] = experiment: Cytotoxicity assay; assay type: cell-based
DENV-2 [2] = experiment: Post-infection plaque reduction assay; assay type: cell-based, Dengue virus; conditions: S.71 at 50 and 100 μM, POD at 0.1 μM; six days
Procedure, shortened: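 BHK-21 cells infected with DENV-2 (MOI=1) for 2 h at 37 °C, 5% CO2, then washed with PBS. Test compound (12.5–100 µM) added in 1.5% carboxymethylcellulose medium; positive control as log dilutions 0.1–100 µM. Incubated 6 days, then plaques counted in 3 independent assays. EC50 defined as the concentration reducing viral plaques by 50%.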

DENV-2 [3] = experiment: Time-of-addition; assay type: cell-based, Dengue virus; conditions: S.71 72.4 μM, POD 0.1 μM added at 6 and 12 hpi, 24 h exposure, MOI=1
Procedure, shortened: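 BHK-21 cells infected (MOI=1, 2 h, 37 °C, 5% CO2) and washed with PBS. DMEM with 2% FBS containing test compound (72.4 µM; positive control 0.1 µM) added at 6, 12, 24 or 36 hpi, then incubated a further 24 h. Supernatant titrated by plaque assay. DMSO <0.05%. Three independent experiments, mean ± s.e.m., one-way ANOVA.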

DENV-2 [4] = experiment: Negative-strand RNA production; assay type: cell-based, Dengue virus; conditions: S.71 72.4 μM, POD 0.1 μM; 6 and 12 hpi
BHK-21 cells [5] = experiment: Fluorescence imaging of microtubules, MTOC and endoplasmic reticulum; assay type: cell-based; conditions: for MTOC localization/detection: BHK-21 cells, 24 h treatment
Procedure, shortened: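 BHK-21 cells on coverslips infected (MOI=1, 2 h) or mock, then treated 24 h with test compound from 6 or 12 hpi. Fixed in 3.8% paraformaldehyde. Microtubules stained with anti-α/β-tubulin and MTOC with anti-γ-tubulin; […] used as comparator. For ER imaging, cells were transfected with pmKate2-ER plasmid and infected 24 h later. Imaged with a 60x objective.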

DENV-2 [6] = experiment: Fluorescence imaging of dsRNA and ENV protein; assay type: cell-based, Dengue virus; conditions: treatment at 6 and 12 hpi; S.71 72.4 µM, POD 0.1 µM
Procedure, shortened: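 BHK-21 cells on coverslips infected with DENV-2 (MOI=1, 2 h). Test compound (72.4 µM; positive control 0.1 µM) added at 6 or 12 hpi and left 24 h. Cells washed with cytoskeleton buffer, fixed in 3.8% paraformaldehyde and immunostained for ENV (4G2) and dsRNA (J2), with tubulin and Hoechst nuclei. Imaged with a 60x objective; mean fluorescence intensity quantified. Three independent triplicate experiments; unpaired t-test.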

BHK-21 cells [7] = experiment: Annexin V staining, size and granularity; assay type: cell-based; conditions: infected or uninfected BHK-21 cells, 24 h
Procedure, shortened: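 Infected and/or treated BHK-21 cells resuspended in binding buffer with annexin V, incubated 15 min at 4 °C, then diluted with binding buffer and centrifuged 5 min. Analysed by flow cytometry for annexin V, with cell size from forward scatter (FSC) and granularity from side scatter (SSC).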

BHK-21 cells [8] = experiment: Cell recovery assay; assay type: cell-based
Procedure, shortened: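 BHK-21 cells on coverslips exposed 24 h to test compound. Compound then removed, monolayers washed and cultured 3 days in DMEM with 2% FBS. Cells fixed with 3.8% paraformaldehyde and nuclei stained with Hoechst 33342. Morphology imaged by differential interference contrast with a 60x objective.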

HCV = conditions: ref Bost et al., 2003; cited from earlier work
ZIKV = conditions: ref Sultana et al., 2018; cited from earlier work
ER = conditions: treatment during 2 h; ref Terasaki et al., 1986; cited from earlier work

COc1cc([C@@H]2c3cc4c(cc3[C@H](O)[C@H]3COC(=O)[C@H]23)OCO4)cc(OC)c1OC [POD, Podophyllotoxin]
concentrations at which very toxic (BHK-21 cells [1]; CC50 could not be determined): > 1000 nM | effect on cells below 1 µM (BHK-21 cells [1]; below 1 µM): cytostatic | viral titer in post-infection treatment (DENV-2 [2]): effective | viral yield of DENV-2 (DENV-2 [3]): effective | negative-strand RNA copies (DENV-2 [4]): low numbers of copies | effect on rough endoplasmic reticulum (BHK-21 cells [5]; 6 hpi or 12 hpi, infected and mock cells): ER retraction | MTOC localization/detection (BHK-21 cells [5]): not detected | cell morphology and microtubule distribution (BHK-21 cells [5]; infected and uninfected cells treated at 6 or 12 hpi, 24 h, S.71 72.4 µM, POD 0.1 µM): round morphology and fragmented microtubules | ENV protein signal (MFI) (DENV-2 [6]): significant decreases | dsRNA signal (MFI) (DENV-2 [6]): significant decreases | cell granularity (SSC) (BHK-21 cells [7]): increase in cell granularity | cell size (FSC) (BHK-21 cells [7]): changes in cell size were not observed | phosphatidylserine exposure (annexin V) (BHK-21 cells [7]): nor changes in phosphatidylserine exposure | recovery of cell morphology after treatment removal (BHK-21 cells [8]; 24 h treatment, then nutrient-supplemented medium): recovered their normal morphology after three days | nuclei after 24 h treatment (BHK-21 cells [8]; BHK-21 cells, 24 h): pyknotic and fragmented nuclei

COc1cc2c(c(OC)c1OC)-c1ccc(OC)c(=O)cc1[C@@H](NC(C)=O)CC2 [colchicine]
HCV viral infection (HCV): reduced | ZIKV viral infection (ZIKV): reduced

COC(=O)Nc1nc2ccc(C(=O)c3cccs3)cc2[nH]1 [nocodazole]
MTOC localization/detection (BHK-21 cells [5]): not detected | HCV viral infection (HCV): reduced | ZIKV viral infection (ZIKV): reduced | effect on ER (ER): ER retraction

CC(=O)O[C@H]1C(=O)[C@@]2(C)[C@H]([C@H](OC(=O)c3ccccc3)[C@]3(O)C[C@H](OC(=O)[C@H](O)[C@@H](NC(=O)c4ccccc4)c4ccccc4)C(C)=C1C3(C)C)[C@]1(OC(C)=O)CO[C@@H]1C[C@@H]2O [paclitaxel]
HCV viral infection (HCV): reduced | ZIKV viral infection (ZIKV): reduced

From publication PMC10194330 (Virus Research, 2022)
